# Screening results: PubChem BioAssay, The Scripps Research Institute Molecular Screening Center
# MBD2 DNA inh: inhibitors of human MBD2 binding to methylated oligonucleotide | Q9UBB5 | TR-FRET | inhibition, % at 4.4 µM | 0.31% of 370,000 active; in the data active = inhibition above about 13%
# PRMT1 inh: blocks human protein arginine methyltransferase 1; Q99873; recombinant PRMT1, activity-based probe fluorescence polarization; inhibition, % at 2.79 µM; 1.3% of 370,000 active; AID 652257;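 active = inhibition above about 21% made by adding two undisclosed values, limit read from the data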
# Target sequence (Q99873 whole entry, looked up): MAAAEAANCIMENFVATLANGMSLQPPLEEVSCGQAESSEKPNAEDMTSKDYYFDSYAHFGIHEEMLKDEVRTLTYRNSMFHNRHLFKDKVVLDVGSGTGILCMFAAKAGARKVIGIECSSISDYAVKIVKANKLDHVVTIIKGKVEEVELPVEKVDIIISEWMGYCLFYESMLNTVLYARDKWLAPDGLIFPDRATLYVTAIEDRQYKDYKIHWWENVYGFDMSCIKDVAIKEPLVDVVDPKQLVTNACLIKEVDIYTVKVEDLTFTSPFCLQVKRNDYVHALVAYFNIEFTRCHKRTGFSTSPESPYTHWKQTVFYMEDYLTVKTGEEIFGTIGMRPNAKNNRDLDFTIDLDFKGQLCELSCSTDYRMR
# TDP2 absorb: blocks human TDP2 phosphodiesterase activity. O95551. recombinant TDP2, T5PNP hydrolysis, p-nitrophenol absorbance 415 nm. inhibition, % at 12.8 µM. 0.34% of 370,000 active. AID 720702;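 active = inhibition above the mean of all tested compounds plus 3 SD, set per campaign, cut at about 25% in these data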;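 note: 0% = DMSO with enzyme and 100% = buffer with substrate but no TDP2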
#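 Assay system: recombinant human TDP2 / Reagent: T5PNP substrate at 5 mM, a TopII-DNA adduct mimic / Measured by: epi absorbance from released p-nitrophenol / Evaluation: % inhibition relative to enzyme-containing and enzyme-free wells / Control set: enzyme-free and DMSO wells / Replicates: each compound tested once, singlicate / Schedule: enzyme reaction with compound for 2 h at 37 °C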
# UHRF1 MBD2 ctr: human UHRF1 methylated DNA binding inhibitors | Q96T88 | UHRF1 binding to methylated oligo, TR-FRET | inhibition, % at 4.4 µM | 0.75% of 370,000 active; in the data active = inhibition above about 21%;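 note: UHRF1 SRA domain binding a hemimethylated CpG hairpin DNA probe; 0% = median of test compound wells and 100% = reference inhibitor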
# SIAE inh: inhibitors of human sialic acid acetylesterase SIAE | SIAE FP-Rh probe binding, fluorescence polarization | Q9HAT2 | inhibition, % at 9.66 µM | AID 1053197 | 0.69% of 370,000 active;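 active = inhibition above a cutoff: mean of compounds within the control limits plus 3 SD of those, cut at about 17% in these data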;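 note: 0% = plate median of compound wells and 100% = probe without SIAE protein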
# LEDGF integ inh: blocks HIV-1 LEDGF/p75-dependent DNA integration; 0.64% of 370,000 active; TR-FRET IN-LEDGF/p75 DNA integration, Eu/Cy5; inhibition, % at 3.7 µM; AID 743269;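 active = inhibition above the screen-wide mean plus 3 SD, cut at about 13% in these data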;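 note: signal is the Cy5 over europium emission ratio at 671 and 618 nm; 0% = plate median of compound wells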
# PRMT1 confirm: confirmation of human PRMT1 inhibitors. recombinant His-PRMT1, activity-based probe fluorescence polarization. shares compounds with PRMT1 inh. 42% of 3,300 active. AID 687036. inhibition, % at 2.79 µM;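 active = mean inhibition across replicates above the hit cutoff derived for the earlier primary screen, cut at about 22% in these data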
# * marks the source's active call; other numbers are inactive results; / = no result given. Rows were chosen to be rich in hits. Some 3.3% of all compounds tested hit in one or more screens of this group.
SMILES,MBD2 DNA inh,PRMT1 inh,TDP2 absorb,UHRF1 MBD2 ctr,SIAE inh,LEDGF integ inh,PRMT1 confirm
O=C(CCN1CCCCC1)NCNC(=O)CCN1CCCCC1,1,4,4,3,-5,3,/
COC(=O)C[C@@H]1CC[C@@H]2[C@@H](COc3ccc(NC(=O)Nc4cccc(Cl)c4)cc3C(=O)N2C)O1,-6,2,5,0,3,-4,/
CC(CSc1n[nH]c(=S)s1)c1ccccc1 (stereo not given),-7,41*,-1,-2,5,1,74*
CCOc1cc2c(C#N)c(N3CCCC3)nc(N)c2c(N)n1,-3,-1,-2,-5,3,1,/
CCCCN1C(=O)CC(SC2CC(=O)N(CCCC)C2=O)C1=O (stereo not given),2,57*,-17,7,1,1,17
COC(=O)[C@]12CCCCC=C1N(Cc1ccc(OC)cc1)C(=O)[C@@H]2CC(=O)NCCC(C)C,1,-3,-8,-1,2,1,/
COC(=O)[C@]1(CNS(=O)(=O)c2ccc(F)cc2)CC(=O)N(C)[C@@H]1c1ccccc1,1,2,-1,-1,-14,-2,/
Cc1ccccc1CS(=O)(=O)c1nnc([C@H](CC(C)C)NC(=O)OC(C)(C)C)o1,-3,27*,5,4,-7,-6,15
O=C1C(NC(=O)C(F)(F)Br)CCCCN1Cc1cccc(C(F)(F)F)c1 (stereo not given),-3,0,6,-1,-2,-1,/
O=S(=O)(c1ccccc1)n1c(CN2CCOCC2)nc2ccccc21,-6,-7,-1,-2,10,8,/
Cn1nc([N+](=O)[O-])c(C(C#N)c2ccccn2)c(Cl)c1=O (stereo not given),-6,19,-5,-2,9,-2,/
CN(C)c1ccc(S(=O)(=O)NCC(=O)NCc2ccccc2)cc1[N+](=O)[O-],-3,27*,-15,-4,-1,-1,26*
COc1cccc2c(SCC(=O)N/N=C/c3ccc(O)cc3O)cc(C)nc12,9,46*,-6,6,-2,-3,0
O=C(COC(=O)c1ccc[nH]c1=O)NC1CCCCCC1,0,1,14,56*,-4,-5,/
Nc1n[nH]c(=S)n1/N=C1/C(=O)Nc2ccccc21,-5,43*,-21,3,-2,8,40*
O=C(NC1CCCCCC1)c1ccc[nH]c1=S,-1,49*,-7,4,-5,7,4
N#CC1=C(N)OC2=C(CC/C2=C\c2ccccc2)C1c1ccccc1 (stereo not given),-1,27*,-10,-1,6,1,48*
N#Cc1c(-c2cccc(Br)c2)cc(-c2ccco2)[nH]c1=O,2,33*,-9,0,0,0,10
COc1ccc(CCN(/C=C2\Sc3ccccc3C2=O)C(C)=O)cc1OC,2,67*,-5,4,-9,-3,45*
COc1cc(NC(=O)C2CCCN(S(=O)(=O)c3ccc(Br)s3)C2)cc(OC)c1 (stereo not given),0,1,-3,1,-16,-3,/
COC(=O)[C@]1(C)N[C@H](CN(C)S(=O)(=O)c2ccc(F)cc2)[C@@H]2C(=O)N(Cc3ccccc3)C(=O)[C@@H]21,-6,0,2,1,1,1,/
O=C1C2(CCC13COC(c1ccc(O)cc1)OC3)COC(c1ccc(O)cc1)OC2 (stereo not given),0,-2,-4,-3,7,-2,/
Cc1ccc(C(=O)C2CCN(CC(=O)N3CCOCC3)CC2)cc1,-4,3,7,3,-4,0,/
COc1cc(C(=O)N2CCC(N3CCCCCC3)CC2)cc(OC)c1OC,-9,1,1,-1,0,1,/
Cc1[nH]c(=S)c(C#N)c(-c2ccccc2)c1C(=O)Nc1ccccc1,2,36*,-9,3,-8,-2,14
SMILES,MBD2 DNA inh,PRMT1 inh,TDP2 absorb,UHRF1 MBD2 ctr,SIAE inh,LEDGF integ inh,PRMT1 confirm
CC(C)C[C@H](NC1(C(=O)NCCc2c[nH]c3ccccc23)CCN(C)CC1)C(=O)NCCCc1ccccc1,-1,0,-13,-2,-1,-3,/
CCSC1=C(C#N)C(c2ccc(C)o2)CC(=O)N1 (stereo not given),0,-4,-9,0,-1,0,/
CCN(CC)c1ccc(N)cc1S(=O)(=O)Nc1ccccc1OC,-3,46*,-4,2,5,-6,14
CCCCCCn1cc(CN2CC(N3CCN(C)CC3)CS2(=O)=O)nn1 (stereo not given),12,-1,7,17,1,-1,/
COc1ccc(C2=Nn3c(nnc3C3CCCCC3)SC2)cc1,-1,0,4,0,2,1,/
C=CCNC(=O)NC[C@@]1(C(=O)OC)CC(=O)N(C)[C@@H]1c1ccccc1,2,-5,-2,-1,0,2,/
Cc1cc(Cl)ccc1N=C1N=C(N)c2ccccc21,-1,-2,-14,-1,1,1,/
CCOC(=O)C1=C(C(=O)OCC)C2N(Cc3ccc(C#N)cc3)c3ccccc3[C@@]23C[C@@H](C(=O)OC)N(S(=O)(=O)c2ccc(C)cc2)C3=N1 (stereo not given in full),8,-1,7,5,-19,1,/
C=CCOc1ccc(C2C(C(=O)c3cccs3)=C(O)C(=O)N2c2nnc(C)s2)cc1 (stereo not given),-3,41*,-7,-6,-9,0,25*
CCC(=O)Nc1nc(C)c(-c2csc(Nc3cccc(O)c3)n2)s1,-3,49*,-19,0,14,7,5
CCN1CCc2c(sc(NC(=S)NC(=O)c3ccccc3)c2C#N)C1,6,73*,1,5,1,0,12
C[C@H]1CN([C@@H](C)CO)S(=O)(=O)c2ccc(Br)cc2O[C@@H]1CN(C)C(=O)Nc1ccc2c(c1)OCO2,-5,2,0,-2,-2,3,/
C=C1CCC2C(C)(C)CCC[C@]2(C)[C@H]1CC1=C(O)C(=O)C(CO)=CC1=O (stereo not given in full),0,80*,-1,-1,0,-5,77*
Cc1ccc(-c2cc(C(=O)N(C)CC(=O)Nc3ccccc3Br)c3ccccc3n2)o1,-5,30*,5,-3,1,3,39*
COc1ccc(CNC(=O)CSc2nccn(-c3ccc(F)c(F)c3)c2=O)cc1,-1,33*,5,-2,6,4,27*
CC1CCOC(c2coc3ccccc3c2=O)O1 (stereo not given),2,-1,8,0,-3,2,/
CCN(CC)C(C)C(=O)Nc1c2c(cc3c1CCC3)CCC2 (stereo not given),1,4,-8,4,5,3,/
CCCc1nnc(NC(=O)CS(=O)(=O)c2ccccc2)s1,-9,0,-5,0,-5,-2,/
COC(=O)c1ccc2nc(-c3ccco3)c(Cc3cccc(F)c3)n2c1,1,43*,3,19,1,6,36*
